Usually MIC stands for the lowest concentration that inhibits growth of the organism. Lower therefore signals greater potency. Broadly, the IC50 is the midpoint of a concentration-inhibition curve. Lower therefore signals greater potency.

These results are taken from ChEMBL document CHEMBL3259701, “Siderophore receptor-mediated uptake of lactivicin analogues in gram-negative bacteria” (J Med Chem, 2014).

Molecules are shown by their SMILES. ≈ marks a conversion by molar mass, not a printed value. Bounds are passed on as bounds.

The subject of experiment [1] is Escherichia coli. The experiment can be described thus: Antibacterial activity against Escherichia coli DH5alpha expressing beta-lactamase CTX-M-15 by CLSI broth microdilution method. The format is functional. The note with it: DH5[alpha]. For orientation: Dilution methods test growth across graded concentrations, often in twofold steps.
Experiment [2] has as its system Escherichia coli. Nature of the experiment: Antibacterial activity against Escherichia coli DH5alpha expressing beta-lactamase SHV-5 by CLSI broth microdilution method. Conditions: DH5[alpha]. It is filed as functional.
In experiment [3] the test system is Escherichia coli. The experiment can be described thus: Antibacterial activity against Escherichia coli DH5alpha by CLSI broth microdilution method. The format is functional. Conditions: DH5[alpha].
The test system of experiment [4] is Escherichia coli. The experiment can be described thus: Antibacterial activity against Escherichia coli DH5alpha expressing beta-lactamase TEM-24 by CLSI broth microdilution method. It is filed as functional. The note with it: DH5[alpha].
In experiment [5] the test system is Escherichia coli. The experiment can be described thus: Antibacterial activity against Escherichia coli DH5alpha expressing beta-lactamase NDM-1 by CLSI broth microdilution method. The note with it: DH5[alpha]. It is filed as functional.
In experiment [6] the test system is Escherichia coli. The experiment can be described thus: Antibacterial activity against Escherichia coli DH5alpha expressing beta-lactamase OXA-24/40 by CLSI broth microdilution method. The format is functional. The note with it: DH5[alpha].
The subject of experiment [7] is Escherichia coli. The experiment can be described thus: Antibacterial activity against Escherichia coli DH5alpha expressing beta-lactamase OXA-58 by CLSI broth microdilution method. It is filed as functional. The note with it: DH5[alpha].
Experiment [8] deals with Escherichia coli. The experiment can be described thus: Antibacterial activity against Escherichia coli DH5alpha expressing beta-lactamase TEM-1 by CLSI broth microdilution method. It is filed as functional. Conditions: DH5[alpha].
The test system of experiment [9] is Escherichia coli. Nature of the experiment: Antibacterial activity against Escherichia coli DH5alpha expressing beta-lactamase SHV-12 by CLSI broth microdilution method. Conditions: DH5[alpha]. The format is functional.
For experiment [10], the system named is Escherichia coli. Nature of the experiment: Antibacterial activity against Escherichia coli DH5alpha expressing beta-lactamase VIM-2 by CLSI broth microdilution method. The format is functional. The note with it: DH5[alpha].
Experiment [11] has as its system Escherichia coli. The experiment can be described thus: Antibacterial activity against Escherichia coli DH5alpha harboring pUCP26 empty vector by CLSI broth microdilution method. The format is functional. Conditions: DH5[alpha].
For experiment [12], the system named is Escherichia coli. The experiment can be described thus: Antibacterial activity against Escherichia coli DH5alpha expressing beta-lactamase KPC-3 by CLSI broth microdilution method. The format is functional. Conditions: DH5[alpha].
Experiment [13] relates to Pseudomonas aeruginosa. The experiment can be described thus: Antibacterial activity against Pseudomonas aeruginosa PAO1 by CLSI broth microdilution method. The format is functional.
The next experiment has as its system Klebsiella pneumoniae. The experiment can be described thus: Antibacterial activity against Klebsiella pneumoniae KP-3700 by CLSI broth microdilution method. The format is functional.
Experiment [14] has as its target Penicillin-binding protein 1A (Pseudomonas aeruginosa PAO1, UniProt Q07806). Nature of the experiment: Displacement of fluorescent Bocillin FL from N-terminal His tagged Pseudomonas aeruginosa PAO1 PBP1a (residues 36 to 822) expressed in Escherichia coli BL21 (Gold cells).
A short description of experiment [15]: Displacement of fluorescent Bocillin FL from Pseudomonas aeruginosa PBP2.
Experiment [16] deals with Escherichia coli. Nature of the experiment: Antibacterial activity against Escherichia coli EC-28 by CLSI broth microdilution method. It is filed as functional.
Experiment [17] deals with Pseudomonas aeruginosa. The experiment can be described thus: Antibacterial activity against Pseudomonas aeruginosa 1091-05 by CLSI broth microdilution method. The format is functional.
Experiment [18] in a line: Displacement of fluorescent Bocillin FL from Pseudomonas aeruginosa PBP1b.
Another experiment relates to Acinetobacter baumannii. Nature of the experiment: Antibacterial activity against Acinetobacter baumannii AB-3167 by CLSI broth microdilution method. The format is functional.
The nature of experiment [19]: Displacement of fluorescent Bocillin FL from Pseudomonas aeruginosa PBP3.
Experiment [20] has as its system Escherichia coli. Nature of the experiment: Ratio of MIC for Escherichia coli DH5alpha expressing beta-lactamase OXA-24/40 to MIC for Escherichia coli DH5alpha harboring pUCP26 empty vector. It is filed as functional, DH5[alpha]. In short, it runs like this: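 Isogenic E. coli panel in which each strain was engineered to express a single common β-lactamase. MIC for the OXA-24/40 strain was divided by the MIC for the empty-vector control strain. MICs were obtained by CLSI broth microdilution.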

Sequence of Penicillin-binding protein 1A (Q07806 whole entry, the tested form may be a part): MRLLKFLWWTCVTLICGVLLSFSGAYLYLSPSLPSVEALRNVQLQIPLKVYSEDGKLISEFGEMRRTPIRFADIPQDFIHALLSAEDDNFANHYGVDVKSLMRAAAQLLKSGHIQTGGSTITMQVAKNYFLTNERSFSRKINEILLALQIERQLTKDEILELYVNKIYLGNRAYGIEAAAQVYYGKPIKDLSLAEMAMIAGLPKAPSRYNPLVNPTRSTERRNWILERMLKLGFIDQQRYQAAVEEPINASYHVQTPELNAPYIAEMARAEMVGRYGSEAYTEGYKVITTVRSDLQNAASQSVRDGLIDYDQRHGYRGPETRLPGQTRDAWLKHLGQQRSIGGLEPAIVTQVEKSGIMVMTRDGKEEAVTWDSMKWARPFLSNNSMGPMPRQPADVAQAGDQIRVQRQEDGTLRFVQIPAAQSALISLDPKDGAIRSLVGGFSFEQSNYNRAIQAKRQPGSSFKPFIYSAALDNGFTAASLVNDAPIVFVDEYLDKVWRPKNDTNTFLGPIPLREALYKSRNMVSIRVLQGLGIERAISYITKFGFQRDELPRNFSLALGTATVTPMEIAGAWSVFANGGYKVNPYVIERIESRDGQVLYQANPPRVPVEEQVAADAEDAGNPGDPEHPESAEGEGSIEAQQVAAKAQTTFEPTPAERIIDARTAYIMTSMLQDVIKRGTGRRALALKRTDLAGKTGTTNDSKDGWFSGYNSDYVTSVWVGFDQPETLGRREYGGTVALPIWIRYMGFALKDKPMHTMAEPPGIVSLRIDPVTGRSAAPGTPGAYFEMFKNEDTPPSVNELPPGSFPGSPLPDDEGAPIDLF

`CC1(C)[C@H](NC(=O)/C(=N\OCc2cc(=O)c(O)cn2O)c2csc(N)n2)C(=O)N1OS(=O)(=O)O`: the minimal inhibitory concentration (MIC) was 1 µg/mL (≈ 1.93 µM) with Escherichia coli [1]; over 64 µg/mL in the experiment with Escherichia coli [2]; 0.125 µg/mL (≈ 0.241 µM) in the experiment with Escherichia coli [3]; over 64 µg/mL in the experiment with Escherichia coli [4]; 0.06 µg/mL (≈ 0.116 µM) against Escherichia coli [5]; 0.125 µg/mL (≈ 0.241 µM) against Escherichia coli [6]. The MIC was 0.125 µg/mL (≈ 0.241 µM) against Escherichia coli [7]; 0.03 µg/mL (≈ 0.0579 µM) against Escherichia coli [8]; over 64 µg/mL against Escherichia coli [9]; 0.03 µg/mL (≈ 0.0579 µM) with Escherichia coli [10]; 0.125 µg/mL (≈ 0.241 µM) with Escherichia coli [11]; 0.125 µg/mL (≈ 0.241 µM) with Escherichia coli [12].

Take `CC(C)(O/N=C(\C(=O)N[C@H]1CON(C2(C(=O)O)C[C@H](NC(=O)c3cc(=O)c(O)cn3O)C(=O)O2)C1=O)c1csc(N)n1)C(=O)O` (some centres undefined): the minimum inhibitory concentration (MIC) with Pseudomonas aeruginosa [13] was 2 µg/mL (≈ 3.06 µM); against Klebsiella pneumoniae it was 8 µg/mL (≈ 12.2 µM); in the experiment on Escherichia coli [16], 1 µg/mL (≈ 1.53 µM); against Pseudomonas aeruginosa [17], 64 µg/mL (≈ 97.9 µM); against Acinetobacter baumannii, 0.5 µg/mL (≈ 0.765 µM). The IC50 in experiment [14] came to 46 nM; in [15], 3700 nM; in experiment [18], 820 nM; in experiment [19], 92 nM.

With `CC[C@H](O)Cn1c(-c2cc(=O)c(O)c[nH]2)nn(S(=O)(=O)[N-]C(=O)N2C[C@H](NC(=O)/C(=N\OC(C)(C)C(=O)[O-])c3csc(N)n3)C2=O)c1=O.[Na+].[Na+]`, the MIC in the experiment with Escherichia coli [1] is 0.25 µg/mL; in the experiment with Escherichia coli [2], 0.5 µg/mL; in the experiment with Escherichia coli [3], 0.125 µg/mL; with Escherichia coli [4] it was 0.125 µg/mL; in the experiment on Escherichia coli [5], 0.03 µg/mL; against Escherichia coli [6], 0.25 µg/mL. Further, the MIC amounted to 0.125 µg/mL in the experiment with Escherichia coli [7]; 0.03 µg/mL with Escherichia coli [8]; 0.25 µg/mL with Escherichia coli [9]; 0.015 µg/mL against Escherichia coli [10]; 0.125 µg/mL against Escherichia coli [11]; 0.06 µg/mL against Escherichia coli [12].

In the case of `Nc1nc(/C(=N/OCc2cc(=O)c(O)cn2O)C(=O)N[C@H]2CON(C3(C(=O)O)CCC(=O)O3)C2=O)cs1` (some centres undefined), the MIC with Pseudomonas aeruginosa [13] worked out at 8 µg/mL (≈ 14.9 µM); with Escherichia coli [1], 4 µg/mL (≈ 7.43 µM); against Escherichia coli [2] it was 32 µg/mL (≈ 59.4 µM); against Klebsiella pneumoniae, 32 µg/mL (≈ 59.4 µM); in the experiment with Escherichia coli [3] it was 1 µg/mL (≈ 1.86 µM); in the experiment with Escherichia coli [4], 4 µg/mL (≈ 7.43 µM). The MIC is 1 µg/mL (≈ 1.86 µM) against Escherichia coli [5]; 1 µg/mL (≈ 1.86 µM) in the experiment with Escherichia coli [6]; 1 µg/mL (≈ 1.86 µM) in the experiment on Escherichia coli [7]; 2 µg/mL (≈ 3.71 µM) in the experiment on Escherichia coli [16]; 1 µg/mL (≈ 1.86 µM) against Escherichia coli [8]; 4 µg/mL (≈ 7.43 µM) in the experiment with Pseudomonas aeruginosa [17]. Also, the MIC in the experiment on Escherichia coli [9] was found to be 16 µg/mL (≈ 29.7 µM); in the experiment on Escherichia coli [10], 0.5 µg/mL (≈ 0.929 µM); with Escherichia coli [11], 0.5 µg/mL (≈ 0.929 µM); in the experiment on Escherichia coli [12] it was 1 µg/mL (≈ 1.86 µM); in the experiment with Acinetobacter baumannii, 0.5 µg/mL (≈ 0.929 µM). Moreover, the concentration for half-maximal inhibition (IC50) in experiment [14] worked out at 46 nM; in [15], 22200 nM; in experiment [18] it was 2460 nM; in experiment [19], 140 nM.

Turning to `CC(C)(O/N=C(\C(=O)N[C@H]1CON(C2(C(=O)O)CCC(=O)O2)C1=O)c1csc(N)n1)C(=O)O` (some centres undefined), in the experiment on Escherichia coli [20], the Ratio is recorded as 4. For the same compound, the minimal inhibitory concentration (MIC) with Pseudomonas aeruginosa [13] was determined as 32 µg/mL (≈ 65.9 µM); in the experiment on Escherichia coli [1], 0.5 µg/mL (≈ 1.03 µM); with Escherichia coli [2], 0.5 µg/mL (≈ 1.03 µM); against Klebsiella pneumoniae, 4 µg/mL (≈ 8.24 µM); in the experiment on Escherichia coli [3], 0.25 µg/mL (≈ 0.515 µM); in the experiment on Escherichia coli [4], 0.5 µg/mL (≈ 1.03 µM). In addition, the MIC was 0.5 µg/mL (≈ 1.03 µM) against Escherichia coli [5]; 1 µg/mL (≈ 2.06 µM) in the experiment on Escherichia coli [6]; 0.25 µg/mL (≈ 0.515 µM) against Escherichia coli [7]; 0.25 µg/mL (≈ 0.515 µM) with Escherichia coli [8]; 32 µg/mL (≈ 65.9 µM) against Pseudomonas aeruginosa [17]; 0.25 µg/mL (≈ 0.515 µM) against Escherichia coli [9]. Besides, the MIC against Escherichia coli [10] turned out to be 0.25 µg/mL (≈ 0.515 µM); against Escherichia coli [11] it was 0.25 µg/mL (≈ 0.515 µM); with Escherichia coli [12], 0.5 µg/mL (≈ 1.03 µM); in the experiment on Acinetobacter baumannii it was 32 µg/mL (≈ 65.9 µM). The IC50 in experiment [14] was found to be 46 nM; in [15], 33300 nM; in experiment [18], 1230 nM; in experiment [19], 92 nM.

In the case of `CC(C)(O/N=C(\C(=O)N[C@H]1CON(C2(C(=O)O)C[C@H](NC(=O)OCc3ccccc3)C(=O)O2)C1=O)c1csc(N)n1)C(=O)O` (some centres undefined), the MIC in the experiment with Pseudomonas aeruginosa [13], with Klebsiella pneumoniae, against Escherichia coli [16], in the experiment with Pseudomonas aeruginosa [17] and with Acinetobacter baumannii was over 64 µg/mL each time. In addition, the results for the IC50 in experiment [14], in experiment [15] and in [18] were 65 nM, 33300 nM and 1740 nM, respectively.

Take `CC(C)(O/N=C(\C(=O)N[C@H]1CON(C2(C(=O)O)C[C@@H](NC(=O)OCc3ccccc3)C(=O)O2)C1=O)c1csc(N)n1)C(=O)O` (some centres undefined): the MIC against Pseudomonas aeruginosa [13], against Klebsiella pneumoniae, against Escherichia coli [16], against Pseudomonas aeruginosa [17] and in the experiment on Acinetobacter baumannii was over 64 µg/mL each time. Further, the IC50 in experiment [14] came to 110 nM; in experiment [15], 47100 nM; in [18] it was 2440 nM.

For the compound `C[C@H]1[C@H](NC(=O)/C(=N\OC(C)(C)C(=O)O)c2csc(N)n2)C(=O)N1S(=O)(=O)O` [AZTREONAM], the half-inhibitory concentration (IC50) is 3340 nM in experiment [14], over 300000 nM in experiment [15], 2870 nM in [18] and 8 nM in experiment [19].

As for `CC1(C)S[C@@H]2[C@H](NC(=O)[C@H](N)c3ccccc3)C(=O)N2[C@H]1C(=O)O` [AMPICILLIN], the MIC in the experiment with Escherichia coli [1] was over 64 µg/mL; against Escherichia coli [2] it was over 64 µg/mL; with Escherichia coli [4], over 64 µg/mL; with Escherichia coli [5] it was over 64 µg/mL; in the experiment with Escherichia coli [6], 32 µg/mL (≈ 91.6 µM); with Escherichia coli [7], over 64 µg/mL. Further, the MIC against Escherichia coli [8] is over 64 µg/mL; with Escherichia coli [9] it was over 64 µg/mL; against Escherichia coli [10], over 64 µg/mL; with Escherichia coli [12] it was 64 µg/mL (≈ 183 µM).

`CC(C)(O/N=C(\C(=O)N[C@H]1CON(C2(C(=O)O)C[C@@H](NC(=O)c3cc(=O)c(O)cn3O)C(=O)O2)C1=O)c1csc(N)n1)C(=O)O` (some centres undefined): the minimal inhibitory concentration (MIC) turned out to be 16 µg/mL (≈ 24.5 µM) against Pseudomonas aeruginosa [13]; 16 µg/mL (≈ 24.5 µM) in the experiment with Klebsiella pneumoniae; 1 µg/mL (≈ 1.53 µM) against Escherichia coli [16]; 2 µg/mL (≈ 3.06 µM) with Pseudomonas aeruginosa [17]; 0.5 µg/mL (≈ 0.765 µM) with Acinetobacter baumannii. Further, the IC50 in experiment [14] is 46 nM; in [15] it was 6410 nM; in [18] it was 820 nM; in experiment [19], 65 nM.
